The values below come from ChEMBL document CHEMBL3351939, “Diterpenoids with Immunosuppressive Activities from Cinnamomum cassia” (J Nat Prod, 2014).

One data set relates to T-cell. The experiment in a line: Immunosuppressive activity in mouse T cells assessed as inhibition of ConA-induced cell proliferation at 0.05 to 0.8 mM. Type of data set: functional, cell-based. The gist of the method:
(§1)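 Murine splenocytes with ConA-induced T-cell proliferation; the read-out is percent inhibition of proliferation. Cyclosporine A serves as the reference. Results are given as mean ± SD, n = 3.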

The nature of data set [1]: Immunosuppressive activity in mouse T cells assessed as inhibition of ConA-induced cell proliferation at 100 uM. Format: functional. The method, boiled down:
as §1

The next data set deals with B. The experiment in a line: Immunosuppressive activity in mouse B cells assessed as inhibition of LPS-induced cell proliferation at 0.05 to 0.8 mM. Format: functional, cell-based. The method, boiled down: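 Murine splenocytes with LPS-induced B-cell proliferation; the read-out is percent inhibition of proliferation.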
Data set [2] in a line: Immunosuppressive activity in mouse T cells assessed as inhibition of ConA-induced cell proliferation at 50 uM. Format: functional. The gist of the method:
as §1

Data set [3] in a line: Toxicity against mouse lymphocytes assessed as cell viability at 50 uM. Type of data set: cell-based, Lymphocyte. Conditions: read-out: Activity.

Calls of active or inactive are those of the source. No cut-off for these calls is given here.

For the compound `CC1=C([C@H](C)CO)C[C@@]2(O)[C@@]3(C)CC(=O)O[C@H]([C@]4(O)[C@H](C)CC[C@@]43O)[C@@]12O`, the inhibition entry in the data set with T-cell and in the data set with B was “Dose-dependent effect” throughout. Moreover, the inhibition at 100 µM in data set [1] is 94.5%. Moreover, the inhibition at 50 µM in data set [2] was determined as 86.1%. Further, the viability at 50 µM in data set [3] is 105%.

As to `CC1=C(C(C)C)C[C@@]2(O)[C@@]3(CO[C@@H]4O[C@H](CO)[C@@H](O)[C@H](O)[C@H]4O)CC(=O)O[C@H]([C@]4(O)[C@H](C)CC[C@@]43O)[C@@]12O`, the inhibition result in the data set with T-cell and in the data set on B was “inactive” in each case.

Take `CC1=C([C@H](C)CO)C[C@@]2(O)[C@@]3(C)CC(=O)O[C@@H]4[C@@H](C)CC[C@@]3(O)[C@@]4(O)[C@@]12O`: the inhibition entry with T-cell and with B was “Dose-dependent effect” each time. Also, the inhibition at 50 µM in data set [2] worked out at 58.8%. Also, in data set [3], the viability at 50 µM came to 97.8%.

As for `C/C=C/C[C@@H](C)[C@@H](O)[C@H]1C(=O)N[C@@H](CC)C(=O)N(C)CC(=O)N(C)[C@@H](CC(C)C)C(=O)N[C@@H](C(C)C)C(=O)N(C)[C@@H](CC(C)C)C(=O)N[C@@H](C)C(=O)N[C@H](C)C(=O)N(C)[C@@H](CC(C)C)C(=O)N(C)[C@@H](CC(C)C)C(=O)N(C)[C@@H](C(C)C)C(=O)N1C` [CYCLOSPORINE], the inhibition at 100 µM in data set [1] is 101%.

One may read the inhibition as the relative decrease from the control value, in per cent.
